This note sets out measurements from ChEMBL document CHEMBL1128429, “Synthesis and structure-activity relationships of 6-heterocyclic-substituted purines as inactivation modifiers of cardiac sodium channels” (J Med Chem, 1995).

pEC50: −log10 of the molar value.

As a reminder, the pEC50 is the EC50 on a negative log10 scale, so that one unit is a factor of ten. Lower therefore signals a large EC50. By EC20 is commonly meant the concentration at which the effect reaches the 20% level. Read a low EC20 as an effect from little substance.

For data set [1], the system named is Sodium channel protein type 5 subunit alpha (Cavia porcellus). The data set can be described thus: Inactivation process of guinea pig cardiac Na channels expressed in xenopus oocytes was determined by measuring increase in current integral in presence of compound versus control at 10 uM. The conditions noted are these: oocyte.
A short description of data set [2]: Inactivation processes of human heart Na channel expressed in Xenopus oocytes as increase in current at 10 uM. Type of data set: functional, Oocyte. The method in brief: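 Oocytes injected with cRNA transcribed from human cardiac Na channel (HH1) cDNA. Two-microelectrode voltage clamp at 21–23 °C, perfusion buffer with Na raised to 140 mM. Current integrated at −20 mV after the capacity transient settled. Single 10 μM exposure per oocyte; percent change in integral versus control, ± SEM.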

Data set [3] can be described thus: Effective concentration against Xenopus oocytes expressing human heart Na channel. It is filed as functional, cell-based. The conditions noted are these: oocyte. In short, it runs like this:
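HH1 human cardiac Na channel cRNA in oocytes; perfusate Na 140 mM, 21–23 °C, integral taken at −20 mV. At least three concentrations, n ≥ 3 each, single concentration per oocyte. Pooled data gave the EC50 (nM producing 50% integral increase) by linear regression over the lower, non-blocking range.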

Data set [4] is filed under the species Oryctolagus cuniculus. The data set can be described thus: Antiarrhythmic activity was determined by measuring the concentration that produced a 20 ms increase in ERP. It is filed as functional, Heart. The method in brief: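 Langendorff-perfused rabbit heart, equilibrated 45 min before control. ERP measured after 15 min exposure to each of five cumulative concentrations: single premature stimulus scanning diastole at twice threshold. Concentration giving a 20 ms ERP increase taken from the concentration–response curve; repeated-measures ANOVA, mean change ± SEM.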

For data set [5], the species on record is Oryctolagus cuniculus. The data set can be described thus: Concentration which increased contractility by 20% in rabbit. It is filed as functional. In short, it runs like this:
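Langendorff-perfused rabbit heart, 45 min equilibration, then five cumulative concentrations with 15 min exposure each. Contractility read as dP/dt; the nanomolar concentration raising it by 20% was derived from the concentration–response curve. Repeated-measures ANOVA, mean change from control ± SEM.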

Data set [6] is described as follows: Effective concentration against Xenopus oocytes expressing guinea pig heart Na channel. Type of data set: functional, cell-based, Cavia porcellus. The conditions noted are these: oocyte. The method in brief:
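Guinea pig heart RNA in Xenopus oocytes, voltage clamp at 21–23 °C, integral taken at −10 mV. Three or more concentrations, n ≥ 3 each, one per oocyte. Pooled percent-change data plotted semilogarithmically; EC50 (nM giving 50% integral increase) obtained by linear regression over the range lacking significant current block.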

`OC(CN1CCN(C(c2ccccc2)c2ccccc2)CC1)Cn1cnc2ccccc21` (stereo not drawn): the Change in data set [1] turned out to be 42%.

For `CC1CN(CC(O)Cn2cnc3c(-n4cccc4)ncnc32)CCN1C(c1ccccc1)c1ccccc1` (stereo not drawn), in data set [1], the Change amounted to 839%.

In the case of `Cc1ccn(-c2ncnc3c2ncn3CC(O)CN2CCN(C(c3ccccc3)c3ccccc3)CC2)n1` (stereo not drawn), the Change in data set [2] is 40%.

For the compound `CN1CCN(CC(O)Cn2cnc3c(-n4cccc4)ncnc32)CC1` (stereo not drawn), in data set [1], the Change was -35%.

With `OC(CN1CCN(C(c2ccccc2)c2ccccc2)CC1)Cn1cnc2c(Cl)ncnc21` (stereo not drawn), in data set [2], the Change amounted to 176%. This compound had a pEC50 in data set [3] of 5.71.

With `OC(CN1CCN(C(c2ccccc2)c2ccccc2)CC1)Cn1cnc2c(N3CCCCC3)ncnc21` (stereo not drawn), in data set [1], the Change is 26%.

As to `OC(CN1CCN(C(c2ccccc2)c2ccccc2)CC1)Cn1cnc2cccnc21` (stereo not drawn), in data set [1], the Change is 154%.

For the compound `Nc1ncnc2c1ncn2CCCN1CCN(C(c2ccccc2)c2ccccc2)CC1`, in data set [1], the Change is on record as -66%.

For the compound `OC(CN1CCC(=C(c2ccccc2)c2ccccc2)CC1)Cn1cnc2c(-n3cccc3)ncnc21` (stereo not drawn), the Change in data set [1] came to 94%.

With `Cc1ncnc2c1ncn2C[C@@H](O)CN1CCN(C(c2ccccc2)c2ccccc2)CC1`, the Change in data set [2] worked out at 105%. This compound gave a pEC50 in data set [3] of 5.40.

`C[C@](O)(CN1CCN(C(c2ccccc2)c2ccccc2)CC1)Cn1cnc2c(-n3cccc3)ncnc21`: the Change in data set [1] is listed as 34%.

For the compound `OC(CN1CCC(C(c2ccccc2)c2ccccc2)CC1)Cn1cnc2c(-n3cccc3)ncnc21` (stereo not drawn), in data set [1], the Change is reported as 108%.

Regarding `OC(CN1CCN(C(c2ccccc2)c2ccccc2)CC1)Cn1ccc2ccccc21` (stereo not drawn), in data set [1], the Change is reported as 36%.

Regarding `OC(CN1CCC(C(O)(c2ccccc2)c2ccccc2)CC1)Cn1cnc2c(-n3cccc3)ncnc21` (stereo not drawn), in data set [1], the Change is listed as -10%.

Compound `O[C@@H](CN1CCN(C(c2ccccc2)c2ccccc2)CC1)Cn1cnc(-n2cccn2)c2ncnc1-2` came in with an EC20 in the data set listed under Oryctolagus cuniculus [4] of 74 nM. Moreover, the dP/dt in the data set listed under Oryctolagus cuniculus [5] is 148 nM. In addition, the Change in data set [2] was found to be 369%. This compound also had a pEC50 in data set [3] of 6.05.

`O[C@@H](CN1CCN(C(c2ccccc2)c2ccccc2)CC1)Cn1cnc2c(-c3cccs3)ncnc21`: the Change in data set [2] amounted to 116%. Also, the negative logarithm of the EC50 (pEC50) in data set [3] is 5.99.

For `OC(CN1CCN(C(c2ccccc2)c2ccccc2)CC1)Cn1cnc2c(C#Cc3ccccc3)ncnc21` (stereo not drawn), the Change in data set [1] stood at 9%.

As for `NC(CN1CCN(C(c2ccccc2)c2ccccc2)CC1)Cn1cnc2c(-n3cccc3)ncnc21` (stereo not drawn), in data set [1], the Change is given as 451%.

With `O[C@@H](CN1CCN(C(c2ccccc2)c2ccccc2)CC1)Cn1cnc(-c2ccncc2)c2ncnc1-2`, in data set [2], the Change is listed as 265%. The compound further had a negative logarithm of the EC50 (pEC50) in data set [3] of 5.68.

Regarding `CC(c1ccccc1)N1CCN(CC(O)Cn2cnc3c(-n4cccc4)ncnc32)CC1` (stereo not drawn), the Change in data set [1] is -32%.

Regarding `OC(CN1CCN(C(c2ccccc2)c2ccccc2)CC1)Cn1ccc2cccnc21` (stereo not drawn), the Change in data set [1] was -71%.

Regarding `c1ccc2c(c1)CCc1ccccc1C2N1CCN(CCCn2cnc3c(-n4cccc4)ncnc32)CC1`, the Change in data set [1] is 120%.

For the compound `Cc1nccn1-c1ncnc2c1ncn2C[C@@H](O)CN1CCN(C(c2ccccc2)c2ccccc2)CC1`, the Change in data set [2] stood at 1449%. In addition, the pEC50 in data set [3] was 5.57.

As for `OC(CN1CCCN(C(c2ccccc2)c2ccccc2)CC1)Cn1cnc2c(-n3cccc3)ncnc21` (stereo not drawn), the Change in data set [1] was determined as 38%.

For the compound `O=C(CN1CCN(C(c2ccccc2)c2ccccc2)CC1)Cn1cnc2c(-n3cccc3)ncnc21`, the Change in data set [1] came to 9%.

On to `Cc1cc2c(n1-c1ncnc3c1ncn3CC(O)CN1CCN(C(c3ccccc3)c3ccccc3)CC1)CCCC2` (stereo not drawn), for which the Change in data set [1] stood at 8%.

Take `OC(CN1CCN(C(c2ccccc2)c2ccccc2)CC1)Cn1cnc2c(Cc3ccccc3)ncnc21` (stereo not drawn): the Change in data set [1] was -100%.

As to `OC(CN1CCN(C(c2ccc(F)cc2)c2ccc(F)cc2)CC1)Cn1cnc2c(-n3cccc3)ncnc21` (stereo not drawn), the Change in data set [1] turned out to be 521%.

`O[C@@H](CN1CCN(C(c2ccccc2)c2ccccc2)CC1)Cn1cnc2c(-n3cccc3)ncnc21` gave a negative-log EC50 (pEC50) in data set [6] of 6.61. For the same compound, the Change in data set [1] is 390%.

`O[C@@H](CN1CCN(C(c2ccccc2)c2ccccc2)CC1)Cn1cnc(-c2cccs2)c2ncnc1-2`: the Change in data set [2] is 437%. Further, the pEC50 in data set [3] was 6.36.

Turning to `Cc1ccc(C)n1-c1ncnc2c1ncn2CC(O)CN1CCN(C(c2ccccc2)c2ccccc2)CC1` (stereo not drawn), the Change in data set [1] was -47%.

Take `O/N=C(/CN1CCN(C(c2ccccc2)c2ccccc2)CC1)Cn1cnc2c(-n3cccc3)ncnc21`: the Change in data set [1] is -6%.

For the compound `OC(CN1CCN(C(c2ccccc2)c2ccncc2)CC1)Cn1cnc2c(-n3cccc3)ncnc21` (stereo not drawn), the Change in data set [1] stood at 326%.

For `O[C@@H](CN1CCN(C(c2ccccc2)c2ccccc2)CC1)Cn1cnc2c(-c3ncon3)ncnc21`, the Change in data set [2] stood at 138%.

As to `O=C(C(c1ccccc1)c1ccccc1)N1CCN(CC(O)Cn2cnc3c(-n4cccc4)ncnc32)CC1` (stereo not drawn), the Change in data set [1] was 6%.

As for `OC(CN1CCN(C2c3ccccc3-c3ccccc32)CC1)Cn1cnc2c(-n3cccc3)ncnc21` (stereo not drawn), in data set [1], the Change is -19%.

For `Nc1ncnc2c1ncn2C[C@H](O)CN1CCN(C(c2ccccc2)c2ccccc2)CC1`, in the data set filed under Oryctolagus cuniculus [4], the 20% effect concentration (EC20) stood at 5240 nM. This compound also yielded a dP/dt in the data set listed under Oryctolagus cuniculus [5] of 1140 nM. For the same compound, the Change in data set [1] is reported as -43%.

Consider `OC(CN1CCN(CC(c2ccccc2)c2ccccc2)CC1)Cn1cnc2c(-n3cccc3)ncnc21` (stereo not drawn), for which, in data set [1], the Change was -47%.

In the case of `OC(CN1CCN(Cc2ccccc2)CC1)Cn1cnc2c(-n3cccc3)ncnc21` (stereo not drawn), the Change in data set [1] worked out at 182%.

As for `O[C@@H](CN1CCN(C(c2ccccc2)c2ccccc2)CC1)Cn1cnc(-c2ncon2)c2ncnc1-2`, the Change in data set [2] is given as -6%.

For `OC(CN1CCN(C(c2ccccc2)c2ccccc2)CC1)Cn1cnc2c(-c3ccccc3)ncnc21` (stereo not drawn), in data set [6], the pEC50 was 5.90. For the same compound, the Change in data set [1] came to 151%.

As for `Nc1nc(-c2ccncc2)nc2c1ncn2CC(O)CN1CCN(C(c2ccccc2)c2ccccc2)CC1` (stereo not drawn), the Change in data set [1] was -2%.

As for `OC(CN1CCN(C(c2ccccc2)c2ccccc2)CC1)Cn1cnc2c(NCc3ccccc3)ncnc21` (stereo not drawn), in data set [1], the Change is reported as -77%.

Regarding `O=Cc1ccn(-c2ncnc3c2ncn3C[C@@H](O)CN2CCN(C(c3ccccc3)c3ccccc3)CC2)c1`, the Change in data set [2] is on record as 63%. The pEC50 in data set [3] is 5.14.

`OC(COc1cccc2[nH]ccc12)CN1CCN(C(c2ccccc2)c2ccccc2)CC1` (stereo not drawn): the Change in data set [1] is reported as -29%.

On to `O[C@@H](CN1CCN(C(c2ccccc2)c2ccccc2)CC1)Cn1cnc2c(-n3cccc3)nc(C(F)(F)F)nc21`, for which the Change in data set [1] is -13%.

On to `O[C@@H](CN1CCN(C(c2ccccc2)c2ccccc2)CC1)Cn1cnc2c(-c3ccncc3)ncnc21`, for which, in data set [2], the Change is given as 99%. In addition, the pEC50 in data set [3] was 5.55.

`O[C@@H](CN1CCN(C(c2ccccc2)c2ccccc2)CC1)Cn1cnc2c(-n3ccnc3)ncnc21` returned a concentration for an effect of 20% (EC20) in the data set filed under Oryctolagus cuniculus [4] of 30 nM. The Change in data set [2] was found to be 459%. Also, the pEC50 in data set [3] is 5.90.

As to `Cc1ccccc1C(c1ccccc1)N1CCN(CC(O)Cn2cnc3c(-n4cccc4)ncnc32)CC1` (stereo not drawn), the Change in data set [1] was determined as 209%.

On to `OC(CN1CCN(C(c2ccccc2)c2ccccc2)CC1)Cn1cnc2c(-n3cccc3)ncnc21` (stereo not drawn), for which the pEC50 in data set [6] was 6.24. Besides, the Change in data set [1] was 542%.
